Data set [1] concerns the target KCa2.3 (Homo sapiens, UniProt Q9UGI6). In words: QPatch-HTX patch-clamp, KCa2.3. The data set is classed as cell-based. The method, boiled down: (§1)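 Automated whole-cell patch clamp on a QPatch-HTX. Test compound came from 10 mM DMSO stocks, diluted in fixed ratios into each channel's own extracellular solution, over 300 nM to 30 μM. Each current slope was the mean of five measurements at the end of each liquid period. Activation was normalised per cell to a saturating 30 μM activator applied before washout; otherwise currents were normalised to the last vehicle period. Hill fit used ≥3 cells.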
For orientation: Patch clamp records ionic current or voltage across a cell membrane.

The target of data set [2] is KCa3.1 channel (Homo sapiens, UniProt O15554+P0DP23). Description: QPatch-HTX patch-clamp, KCa3.1 activation. Format: cell-based. The method, boiled down:
as §1

Data set [3] has as its target KCa2.2 (Rattus norvegicus, UniProt P70604). Description: QPatch-HTX patch-clamp, KCa2.2. The data set is classed as cell-based. Put shortly:
as §1

For data set [4], the system named is small-conductance Ca2+-activated KCa2 channels. The note with it: cited from earlier work.
The conditions of data set [5]: up to 30 mg kg^−1 i.p., mice; cited from earlier work.
The conditions of data set [6]: up to 30 mg kg^−1 i.p., Sprague-Dawley rats; cited from earlier work.
For data set [7] the following is noted: experimental mice; cited from earlier work.
Data set [8] can be described thus: Plasma pharmacokinetics after single i.p. dose. The data set is classed as in vivo, BALB/c mice. Conditions: 30 mg kg^−1 i.p. The method, boiled down:
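Female BALB/c mice (7–9 weeks old, n = 4 per time point) received a single i.p. dose of 30 mg kg−1 in 3% DMSO + 97% peanut oil. Blood was taken at 0, 0.25, 0.5, 1, 2, 4, 8 and 24 h. Plasma (20 μL) was mixed with 60 μL methanol:dichloromethane (1:1), then test compound was quantified by LC-MS on a C18 column with a water/acetonitrile (0.1% formic acid) gradient.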

The nature of data set [9]: 14-day i.p. tolerability in mice. The data set is classed as in vivo, C57BL/6 mice. The note with it: 30 mg kg^−1 i.p. daily for 14 days, female C57BL/6. The method, boiled down:
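Female C57BL/6 mice (6–7 weeks old, n = 6 per group) got test compound at 6 mg mL−1 in 3% DMSO + 97% peanut oil. The preparation was thawed, heated to ~60 °C and cooled before dosing. Dose was ~100 μL i.p. (30 mg kg−1) once daily for 14 days; vehicle-injected controls. Body weight was taken every 2–4 days. At day 14, serum AST was measured by colorimetric kit, and organs were paraffin-embedded and H&E-stained.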

A short description of data set [10]: Tissue biodistribution by LC-MS after 14-day dosing. The data set is classed as in vivo, C57BL/6 mice. Conditions: female, C57BL/6, mouse, ip, 30 mg kg^−1. Put shortly:
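After 14 days of daily i.p. dosing (30 mg kg−1 in 3% DMSO/97% peanut oil), brain, kidney and liver were harvested at termination. Pre-weighed organs were homogenised in methanol:dichloromethane (1:1), held 30 min at 4 °C and spun 10 min at 14000 rpm, 4 °C. LC-MS used a C18 column at 40 °C and 0.3 mL min−1, with a water/acetonitrile (0.1% formic acid) gradient from 20% to 95% B over a 10 min run.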

Data set [11] in a line: Solubility in DMSO by UV-Vis spectrophotometry. The data set is classed as physicochemical. Put shortly:
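Excess test compound (50 mg) was shaken in 500 μL DMSO at 1000 rpm for 24 h, then filtered through 0.22 μm and diluted 100-fold in DMSO. Concentration came from absorbance at the peak, read against a blank-corrected calibration curve at 345 nm. Standards were serial dilutions in DMSO from 0.5 to 0.007 mg mL−1.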

Values joined by “and” are separate entries in the source; they are usually repeats but may differ in a detail not shown here. Identical values can stand only once. Like-named read-outs stand apart in the source and are kept apart here.

By EC50 is commonly meant the midpoint of the concentration-response curve. Read a low EC50 as a more potent agent. For orientation: Cmax means the maximum level reached in the sampled fluid or tissue. As a reminder, the solubility is the dissolved amount per volume that the medium holds.

KCa3.1 channel, sequence (O15554 whole entry, one chain of several): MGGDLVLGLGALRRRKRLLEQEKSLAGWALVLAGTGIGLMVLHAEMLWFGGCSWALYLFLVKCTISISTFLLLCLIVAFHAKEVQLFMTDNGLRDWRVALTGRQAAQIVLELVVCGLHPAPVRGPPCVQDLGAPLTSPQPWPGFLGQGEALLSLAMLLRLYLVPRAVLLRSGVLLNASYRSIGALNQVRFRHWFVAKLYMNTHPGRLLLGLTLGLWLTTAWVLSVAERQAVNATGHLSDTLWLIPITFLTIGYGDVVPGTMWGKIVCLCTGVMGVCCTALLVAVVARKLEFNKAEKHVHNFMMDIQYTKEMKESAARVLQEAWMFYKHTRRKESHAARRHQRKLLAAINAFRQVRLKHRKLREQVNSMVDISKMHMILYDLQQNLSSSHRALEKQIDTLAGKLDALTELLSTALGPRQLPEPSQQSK
KCa2.2, sequence (P70604 whole entry): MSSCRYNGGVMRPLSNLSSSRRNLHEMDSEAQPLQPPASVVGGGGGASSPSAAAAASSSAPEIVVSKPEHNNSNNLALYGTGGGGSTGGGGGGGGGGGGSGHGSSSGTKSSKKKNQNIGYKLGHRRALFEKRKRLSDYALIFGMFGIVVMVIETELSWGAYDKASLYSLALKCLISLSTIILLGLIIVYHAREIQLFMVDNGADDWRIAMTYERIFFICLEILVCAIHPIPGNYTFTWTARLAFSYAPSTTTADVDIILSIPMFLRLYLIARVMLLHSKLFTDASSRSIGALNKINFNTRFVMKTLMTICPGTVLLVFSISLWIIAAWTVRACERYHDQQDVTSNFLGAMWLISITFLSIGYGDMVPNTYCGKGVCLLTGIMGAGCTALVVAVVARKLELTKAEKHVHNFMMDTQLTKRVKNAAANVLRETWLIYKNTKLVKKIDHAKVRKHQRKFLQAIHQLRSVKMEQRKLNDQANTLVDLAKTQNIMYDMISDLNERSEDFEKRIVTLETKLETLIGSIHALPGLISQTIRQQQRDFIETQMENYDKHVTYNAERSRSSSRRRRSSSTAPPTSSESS
KCa2.3, sequence (Q9UGI6 whole entry): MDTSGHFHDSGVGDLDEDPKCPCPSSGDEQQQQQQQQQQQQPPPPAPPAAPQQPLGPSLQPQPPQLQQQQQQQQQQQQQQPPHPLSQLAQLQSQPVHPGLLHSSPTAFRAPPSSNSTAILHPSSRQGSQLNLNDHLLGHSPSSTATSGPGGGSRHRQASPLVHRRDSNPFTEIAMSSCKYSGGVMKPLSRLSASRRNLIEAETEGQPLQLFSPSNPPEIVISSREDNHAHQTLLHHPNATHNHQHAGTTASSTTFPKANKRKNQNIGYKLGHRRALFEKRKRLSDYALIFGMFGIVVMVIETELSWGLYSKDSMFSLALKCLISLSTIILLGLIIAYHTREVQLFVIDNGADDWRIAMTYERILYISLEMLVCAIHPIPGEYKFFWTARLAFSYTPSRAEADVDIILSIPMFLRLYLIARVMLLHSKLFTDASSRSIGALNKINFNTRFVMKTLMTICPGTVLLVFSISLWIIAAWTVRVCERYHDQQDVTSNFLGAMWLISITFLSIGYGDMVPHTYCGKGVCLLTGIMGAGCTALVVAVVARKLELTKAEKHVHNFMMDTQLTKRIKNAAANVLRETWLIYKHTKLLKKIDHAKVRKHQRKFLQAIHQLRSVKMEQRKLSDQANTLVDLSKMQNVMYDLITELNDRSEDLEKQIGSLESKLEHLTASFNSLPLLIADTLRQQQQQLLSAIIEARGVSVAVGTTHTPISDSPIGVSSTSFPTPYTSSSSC

In the case of `Nc1nc2c(cc(C(F)(F)F)c3ncccc32)s1` [NKV-104, 5-(trifluoromethyl)thiazolo[4,5-f]quinolin-2-amine], the half-maximal effective concentration (EC50) in data set [1] is 29.3 µM; in [2], 1.7 µM; in data set [3] it was 11.9 µM.
Consider `Nc1nc2c(ccc3ccccc32)s1` [SKA-31, Naphtho[1,2-d]thiazol-2-ylamine], for which the “Selectivity for KCa3.1 over KCa2 channels” value in data set [4] was “lacked selectivity”. In addition, the Tolerability entry in data set [5] and in data set [6] was “well-tolerated” throughout. The “Effect on blood pressure” value in data set [7] is “lowered blood pressure”.
As for `Cc1cc2sc(N)nc2c2cccnc12` [SKA-346, 5-methyl-[1,3]thiazolo[4,5-f]quinolin-2-amine], the “Cmax relative to EC50 for KCa3.1 activation” value in data set [8] (at 15 min) is on record as “about 15 times”. Moreover, in data set [8] (female BALB/c mice, plasma), the MRTlast was found to be 4.82 h and the “circulating half-life (t1/2)” value is reported as 2.84 h. Further, the Cmax in data set [8] (female, BALB/c, mouse, plasma, ip, 30 mg/kg, peak plasma concentration (Cmax), female BALB/c mice, at 15 min) is 6290 ng/mL and 29.2 µM. Moreover, in data set [9], the “Change in serum aspartate aminotransferase (AST) vs vehicle” value is “did not cause any significant change” and the “Mouse body weight loss vs vehicle” value was “no significant mouse body weight loss”. In data set [2], this molecule displayed an EC50 of 1.9 µM. In data set [10] (kidney), this molecule came in with a concentration at 14 days of 60.7 ng/g. This molecule also gave a concentration at 14 days in data set [10] (liver) of 22.5 ng/g. Also, the solubility at 24 h in data set [11] was 40600 µg/mL and 189000 µM.

The values are drawn from article PMC11615718 (RSC Advances, 2024).
